Measured values published in ChEMBL document CHEMBL3259684, “Dual inhibition of the α-glucosidase and butyrylcholinesterase studied by molecular field topology analysis” (Eur J Med Chem, 2014).
One block for each compound: values may come before it.

What was measured:
Cholinesterase = Cholinesterase (Homo sapiens, UniProt P06276); assay: Inhibition of BChE (unknown origin) using BCh iodide as substrate preincubated for 15 mins prior to substrate addition measured after 10 mins by Ellman's method
Chain of Cholinesterase (P06276 whole entry): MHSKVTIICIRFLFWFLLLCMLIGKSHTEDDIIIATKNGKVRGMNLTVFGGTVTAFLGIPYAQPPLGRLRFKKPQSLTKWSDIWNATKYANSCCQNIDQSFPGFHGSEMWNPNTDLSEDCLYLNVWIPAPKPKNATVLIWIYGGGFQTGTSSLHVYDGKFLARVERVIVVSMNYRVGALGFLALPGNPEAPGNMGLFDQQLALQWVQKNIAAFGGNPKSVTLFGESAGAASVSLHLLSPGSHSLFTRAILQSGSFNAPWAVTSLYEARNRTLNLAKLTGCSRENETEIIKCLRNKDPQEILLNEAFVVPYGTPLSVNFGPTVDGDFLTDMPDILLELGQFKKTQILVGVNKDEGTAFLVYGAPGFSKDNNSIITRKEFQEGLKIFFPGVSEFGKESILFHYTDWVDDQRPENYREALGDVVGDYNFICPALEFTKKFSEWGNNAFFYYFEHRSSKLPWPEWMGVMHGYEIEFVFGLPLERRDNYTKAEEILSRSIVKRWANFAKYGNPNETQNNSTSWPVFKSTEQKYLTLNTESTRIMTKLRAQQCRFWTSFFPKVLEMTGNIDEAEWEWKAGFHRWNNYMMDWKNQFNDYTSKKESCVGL

[1] = Inhibition of yeast alpha-glucosidase type 3 using p-nitrophenyl-alpha-D-glucopyranoside as substrate preincubated with substrate for 5 mins prior to enzyme challenge for 30 mins by absorbance analysis; set-up: species or system Saccharomyces cerevisiae
How it was run: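 Yeast enzyme at 0.1 units/ml in pH 6.8 potassium phosphate/MgCl2 buffer; substrate stock 6 mmol/L. Compound (sample solution 0.6 mg/ml in DMSO) mixed with buffer, water and substrate, held 5 min at 37 °C, then enzyme added; reaction 30 min at 37 °C, stopped with 0.4 mol/L glycine buffer pH 10; p-nitrophenol read at 410 nm. Deoxynojirimycin as reference inhibitor.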

SMILES: COc1ccc(/C=C/C(=O)c2ccccc2)cc1 [4-METHOXY CHALCONE]
IC50 (Cholinesterase): 42 µM

SMILES: OC1(c2cn(-c3cccc(Cl)c3)nn2)CCCCC1
IC50 (Cholinesterase): 512 µM | IC50 [1]: 1390 µM

IC50 [1]: 1870 µM
SMILES: O=C(/C=C/c1ccc2c(c1)OCO2)c1ccccc1

SMILES: CCCCCCCCCCCCCCCCn1cc(C2(O)CCCCC2)nn1
IC50 (Cholinesterase): 500 µM | IC50 [1]: 1190 µM

SMILES: Oc1ccc(C2=Nc3ccccc3SC(c3cccc(O)c3)C2)cc1 (stereo unspecified)
IC50 (Cholinesterase): 4.7 µM

SMILES: O=[N+]([O-])c1ccc(-n2cc(-c3ccccc3)nn2)cc1
IC50 (Cholinesterase): 250 µM | IC50 [1]: 235 µM

SMILES: Brc1ccc(-n2cc(-c3ccccc3)nn2)cc1
IC50 (Cholinesterase): 375 µM | IC50 [1]: 409 µM

SMILES: O=C(/C=C/c1ccccc1)c1ccccc1O [2'-HYDROXYCHALCONE]
IC50 (Cholinesterase): 84 µM | IC50 [1]: 15 µM

IC50 [1]: 18 µM
SMILES: Oc1ccccc1C1=Nc2ccccc2SC(c2ccc(Cl)cc2)C1 (stereo unspecified)

SMILES: O=C(/C=C/c1ccccc1)c1ccccc1 [CHALCONE]
IC50 (Cholinesterase): 87 µM

SMILES: O=[N+]([O-])c1ccc(C2CC(c3ccccc3O)=Nc3ccccc3S2)cc1 (stereo unspecified)
IC50 (Cholinesterase): 57 µM

SMILES: Nc1ccc(C(=O)/C=C/c2ccccc2Br)cc1
IC50 (Cholinesterase): 26 µM

SMILES: N#Cc1cc([N+](=O)[O-])ccc1-n1cc(C2(O)CCCCC2)nn1
IC50 (Cholinesterase): 42.4 µM | IC50 [1]: 49.7 µM

SMILES: O=C(/C=C/c1ccccc1O)c1ccccc1
IC50 (Cholinesterase): 105 µM

SMILES: O=C(/C=C/c1ccccc1O)c1ccccc1O
IC50 (Cholinesterase): 13 µM | IC50 [1]: 49.4 µM

IC50 [1]: 6760 µM
SMILES: O=[N+]([O-])c1ccccc1-n1cc(-c2ccccc2)nn1

SMILES: O=[N+]([O-])c1ccccc1-n1cc(C2(O)CCCCC2)nn1
IC50 (Cholinesterase): 333 µM | IC50 [1]: 1710 µM

SMILES: COC(=O)Cn1cc(C2(O)CCCCC2)nn1
IC50 (Cholinesterase): 362 µM | IC50 [1]: 255 µM

SMILES: Cc1ccc(-n2cc(C3(O)CCCCC3)nn2)c(Cl)c1
IC50 (Cholinesterase): 65.5 µM | IC50 [1]: 366 µM

SMILES: OC1(c2cn(-c3ccc(Cl)cc3)nn2)CCCCC1
IC50 (Cholinesterase): 294 µM | IC50 [1]: 1390 µM

SMILES: CCSc1ccccc1-c1cnc(-c2ccsc2)[nH]1
IC50 (Cholinesterase): 0.1 µM

SMILES: COc1cccc(/C=C/C(=O)c2ccccc2)c1
IC50 (Cholinesterase): 32 µM | IC50 [1]: 151 µM

SMILES: CCCCCCCCc1ccc(-n2cc(C3(O)CCCCC3)nn2)cc1
IC50 (Cholinesterase): 43.6 µM | IC50 [1]: 658 µM

SMILES: O=[N+]([O-])c1cccc(-n2cc(-c3ccccc3)nn2)c1
IC50 (Cholinesterase): 499 µM | IC50 [1]: 520 µM

SMILES: Cc1ccc(C2CC(c3ccccc3O)=Nc3ccccc3S2)cc1 (stereo unspecified)
IC50 (Cholinesterase): 14 µM | IC50 [1]: 12 µM

SMILES: Oc1ccccc1C1=Nc2ccccc2SC(c2ccccc2)C1 (stereo unspecified)
IC50 (Cholinesterase): 62 µM | IC50 [1]: 12.8 µM

IC50 [1]: 130 µM
SMILES: COc1cccc(/C=C/C(=O)c2ccccc2O)c1

SMILES: CC(=O)c1ccc(-n2cc(C3(O)CCCCC3)nn2)cc1
IC50 (Cholinesterase): 450 µM | IC50 [1]: 1560 µM

SMILES: Cc1ccc(C2CC(c3cccc(O)c3)=Nc3ccccc3S2)c(C)c1 (stereo unspecified)
IC50 (Cholinesterase): 19.7 µM

SMILES: O=[N+]([O-])c1cccc(-n2cc(C3(O)CCCCC3)nn2)c1
IC50 (Cholinesterase): 585 µM | IC50 [1]: 862 µM

SMILES: COc1ccccc1/C=C/C(=O)c1ccccc1
IC50 (Cholinesterase): 27 µM

SMILES: Clc1ccccc1-n1cc(-c2ccccc2)nn1
IC50 (Cholinesterase): 41.3 µM | IC50 [1]: 57.2 µM

SMILES: Oc1ccccc1C1=Nc2ccccc2SC(c2ccc(F)cc2)C1 (stereo unspecified)
IC50 (Cholinesterase): 14 µM | IC50 [1]: 12 µM

SMILES: O=[N+]([O-])c1ccc(-n2cc(C3(O)CCCCC3)nn2)cc1
IC50 (Cholinesterase): 409 µM | IC50 [1]: 320 µM

SMILES: O=C(On1cc(C2(O)CCCCC2)nn1)c1ccccc1
IC50 (Cholinesterase): 248 µM | IC50 [1]: 1090 µM

IC50 [1]: 20.2 µM
SMILES: COc1ccc(C(=O)/C=C/c2ccc(N)cc2)cc1

SMILES: c1ccc(C2=Nc3ccccc3SC(c3cccs3)C2)cc1 (stereo unspecified)
IC50 (Cholinesterase): 9.1 µM

SMILES: OC1(c2cn(-c3ccccc3Cl)nn2)CCCCC1
IC50 (Cholinesterase): 430 µM | IC50 [1]: 370 µM

SMILES: CC(=O)c1ccccc1-n1cc(-c2ccccc2)nn1
IC50 (Cholinesterase): 295 µM | IC50 [1]: 313 µM

SMILES: O=C(/C=C/c1ccc([N+](=O)[O-])cc1)c1ccccc1
IC50 (Cholinesterase): 32 µM | IC50 [1]: 3850 µM

IC50 [1]: 33 µM
SMILES: c1ccc(C2=Nc3ccccc3SC(c3ccccc3)C2)cc1 (stereo unspecified)

SMILES: CC(=O)c1cccc(-n2cc(C3(O)CCCCC3)nn2)c1
IC50 (Cholinesterase): 452 µM | IC50 [1]: 320 µM

SMILES: COC(=O)Cc1ccc(-n2cc(C3(O)CCCCC3)nn2)cc1
IC50 (Cholinesterase): 568 µM | IC50 [1]: 812 µM

SMILES: Clc1ccc(-n2cc(-c3ccccc3)nn2)cc1
IC50 (Cholinesterase): 555 µM | IC50 [1]: 378 µM

SMILES: COc1cccc(-n2cc(C3(O)CCCCC3)nn2)c1
IC50 (Cholinesterase): 83.3 µM | IC50 [1]: 245 µM

SMILES: OC1(c2cn(-c3ccc(Br)cc3)nn2)CCCCC1
IC50 (Cholinesterase): 298 µM | IC50 [1]: 325 µM

SMILES: OC1(c2cn(-c3ccncc3)nn2)CCCCC1
IC50 (Cholinesterase): 385 µM | IC50 [1]: 520 µM

IC50 [1]: 93 µM
SMILES: COc1cccc(/C=C/C(=O)c2ccc(N)cc2)c1

SMILES: CCCCCCCCCCCCCCCCn1cc(-c2ccccc2)nn1
IC50 (Cholinesterase): 454 µM | IC50 [1]: 370 µM

IC50 [1]: 11.9 µM
SMILES: COc1ccc(C2CC(c3ccccc3O)=Nc3ccccc3S2)cc1 (stereo unspecified)

IC50 [1]: 151 µM
SMILES: O=C(/C=C/c1ccc2c(c1)OCO2)c1ccccc1O

SMILES: Oc1ccc(C2=Nc3ccccc3SC(c3cccs3)C2)cc1 (stereo unspecified)
IC50 (Cholinesterase): 3.97 µM

SMILES: CC(=O)c1cccc(-n2cc(-c3ccccc3)nn2)c1
IC50 (Cholinesterase): 451 µM | IC50 [1]: 265 µM
